# Assay results as given in ChEMBL document CHEMBL5712072, “Epigenetic targeting of Hedgehog pathway transcriptional output through BET bromodomain inhibition” (Nat Med, 2014).
# Active and inactive are the calls of the source. The calls are words filed in the database; no cut-off is given here.
# Key:
# Hh-Light2 [1] = experiment: Upregulation of Gli1 mRNA level in […] Hh-Light2 cells at 1 microM by qRT-PCR analysis; format: functional, cell-based
# Outline: (§1)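 Hh-Light2 (mouse 3T3 Gli-luciferase reporter line) cells were stimulated with Shh-N conditioned medium or SAG, alone or with JQ1 1 uM. Gli1, Gli2, Ptch1, Sufu, Smo and Brd4 mRNA were measured by SYBR Green qRT-PCR. Values are mean of triplicates ± SD.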
# Hh-Light2 [2] = experiment: Upregulation of Ptch1 mRNA level in […] Hh-Light2 cells at 1 microM by qRT-PCR analysis; format: functional, cell-based; outline: as §1
# Hh-Light2 [3] = experiment: Upregulation of Gli2 mRNA level in […] Hh-Light2 cells at 1 microM by qRT-PCR analysis; format: functional, cell-based; outline: as §1
# Hh-Light2 [4] = experiment: Upregulation of Smo mRNA level in […] Hh-Light2 cells at 1 microM by qRT-PCR analysis; format: functional, cell-based; outline: as §1
# Hh-Light2 [5] = experiment: Upregulation of Sufu mRNA level in […] Hh-Light2 cells at 1 microM by qRT-PCR analysis; format: functional, cell-based; outline: as §1
# Hh-Light2 [6] = experiment: Downregulation of Brd4 mRNA level in […] Hh-Light2 cells at 1 microM by qRT-PCR analysis; format: functional, cell-based; outline: as §1
# [7] = molecular target: Bromodomain-containing protein 4 (Danio rerio) (UniProt F1R5H6); experiment: Inhibition of BRD4 in danio rerio assessed as decrease in GFP mRNA expression level by qRT-PCR analysis
# Chain of Bromodomain-containing protein 4 (Danio rerio) (F1R5H6 whole entry): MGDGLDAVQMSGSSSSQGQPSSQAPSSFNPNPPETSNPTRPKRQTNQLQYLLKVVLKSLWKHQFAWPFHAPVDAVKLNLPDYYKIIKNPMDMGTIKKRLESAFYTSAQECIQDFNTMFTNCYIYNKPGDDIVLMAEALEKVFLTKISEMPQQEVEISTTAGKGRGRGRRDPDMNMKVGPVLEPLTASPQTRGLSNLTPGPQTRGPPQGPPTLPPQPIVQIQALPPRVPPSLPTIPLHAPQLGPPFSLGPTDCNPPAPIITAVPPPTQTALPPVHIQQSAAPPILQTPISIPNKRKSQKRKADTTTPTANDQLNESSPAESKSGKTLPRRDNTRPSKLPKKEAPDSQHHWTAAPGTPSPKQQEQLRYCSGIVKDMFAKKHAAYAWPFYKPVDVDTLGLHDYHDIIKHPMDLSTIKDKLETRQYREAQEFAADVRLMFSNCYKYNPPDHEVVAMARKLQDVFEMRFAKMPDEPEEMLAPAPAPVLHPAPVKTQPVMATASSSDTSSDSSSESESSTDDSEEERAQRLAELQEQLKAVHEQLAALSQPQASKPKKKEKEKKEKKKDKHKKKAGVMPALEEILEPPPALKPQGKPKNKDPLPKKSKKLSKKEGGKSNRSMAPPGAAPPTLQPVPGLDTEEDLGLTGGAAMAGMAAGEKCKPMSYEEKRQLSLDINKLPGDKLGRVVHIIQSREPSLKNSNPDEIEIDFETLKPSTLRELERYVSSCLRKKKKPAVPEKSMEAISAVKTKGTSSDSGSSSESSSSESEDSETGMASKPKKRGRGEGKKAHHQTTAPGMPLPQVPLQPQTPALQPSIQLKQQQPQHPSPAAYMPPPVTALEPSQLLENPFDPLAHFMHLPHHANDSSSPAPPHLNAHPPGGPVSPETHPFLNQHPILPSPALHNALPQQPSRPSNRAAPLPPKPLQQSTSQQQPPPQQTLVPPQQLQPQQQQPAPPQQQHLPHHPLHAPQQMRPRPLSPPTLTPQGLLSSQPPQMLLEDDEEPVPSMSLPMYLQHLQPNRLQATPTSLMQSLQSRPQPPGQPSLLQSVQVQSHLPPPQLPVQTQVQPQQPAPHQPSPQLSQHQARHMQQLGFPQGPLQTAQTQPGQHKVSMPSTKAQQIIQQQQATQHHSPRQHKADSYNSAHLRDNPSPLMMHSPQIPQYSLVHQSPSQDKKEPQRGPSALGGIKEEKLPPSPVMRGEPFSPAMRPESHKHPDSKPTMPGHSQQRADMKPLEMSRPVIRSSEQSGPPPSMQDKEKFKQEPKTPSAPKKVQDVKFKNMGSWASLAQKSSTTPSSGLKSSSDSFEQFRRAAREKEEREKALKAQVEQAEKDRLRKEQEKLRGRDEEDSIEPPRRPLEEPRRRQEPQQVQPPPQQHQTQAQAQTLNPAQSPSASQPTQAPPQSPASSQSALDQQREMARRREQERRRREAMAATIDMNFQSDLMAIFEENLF
# Danio rerio = organism: Danio rerio; experiment: Effect on heat shock treated transgenic zebra fish assessed as increase in eye diameter; format: functional, organism-based
# Outline: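 Tg(hsp70l:shha-EGFP)+/− x TL embryos were heat shocked at 38 °C for 15 min at the 8-somite stage, then placed directly in JQ1 (0.6 or 6.0 um) or DMSO. At […] embryos were sorted GFP+/− into fresh drug. Eye dorsal axis length was scored at 56 hpf, n=12 per group; Student's t-test.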
# MEF [8] = experiment: Downregulation of Gli1 mRNA level in Sufu-/- MEF cells at 1 microM by qRT-PCR analysis; format: functional, cell-based; details: Mus musculus
# Outline: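 Sufu−/− MEFs were treated with DMSO or inhibitors at 1 uM, and Gli1/Gli2 mRNA was measured by SYBR Green qRT-PCR (mean of triplicates ± SD). A time course with JQ1 1 uM included a 3 h point.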
# MEF [9] = experiment: Downregulation of Gli2 transcription in Sufu-/- MEF cells at 1 microM by […] analysis; format: functional, cell-based; details: Mus musculus
# MEF [10] = experiment: Downregulation of BRD4 mRNA level in Sufu-/- MEF cells by qRT-PCR analysis; format: functional, cell-based; details: Mus musculus
# Hh-Light2 [11] = experiment: Inhibition of full length murine Gli2 expressed in […] Hh-Light2 cells assessed as reduction in mRNA level at 1 microM by qRT-PCR analysis; format: cell-based; details: Mus musculus
# Outline: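 Hh-Light2 cells were transiently transfected with HA-Gli2-FL using Turbofect and treated 24 h later with 1 uM JQ1, GDC-0449, LDE225 or SANT-1. Gli1 mRNA was measured by qRT-PCR. Values are mean of triplicates ± SD.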
# Hh-Light2 [12] = experiment: Upregulation of Ptch1 mRNA level in […] Hh-Light2 cells transfected with full length murine Gli2 by RT-PCR analysis; format: functional, cell-based; details: dose 1.0 µM
# Outline: (§2)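 Hh-Light2 cells were transiently transfected with HA-Gli2-FL (murine) or Myc-GLI2-DN (N-terminally truncated human) and treated with drugs 24 h post-transfection. Ptch1 mRNA was measured by qRT-PCR. Values are mean of triplicates ± SD.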
# Hh-Light2 [13] = experiment: Upregulation of Ptch1 mRNA level in […] Hh-Light2 cells transfected with […] GlI2 by RT-PCR analysis; format: functional, cell-based; details: dose 1.0 µM; outline: as §2
# Med1 [14] = experiment: Downregulation of Gli1mRNA expression in […] Med1 cells at 1 microM by qRT-PCR analysis; format: functional, cell-based
# Outline: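 Med1-MB cells were treated with JQ1 1 uM, and Gli1 mRNA was measured by SYBR Green qRT-PCR. Values are mean of triplicates ± SD.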
# Medulloblastoma cell [15] = experiment: Downregulation of Smo mRMA expression in […] Medulloblastoma cell expressing wildtype SMO at 1 microM by qRT-PCR analysis; format: functional, cell-based
# Outline: (§3)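 SmoWT-MB cells were treated with JQ1 at 1 uM (GDC-0449 or LDE225 at 0.1 uM as comparators). Gli1, Gli2, Smo, Sufu and Brd4 mRNA were measured by SYBR Green quantitative RT-PCR. Values are mean of triplicates ± SD.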
# Medulloblastoma cell [16] = experiment: Downregulation of sufu mRMA expression in […] Medulloblastoma cell expressing wildtype SMO at 1 microM by qRT-PCR analysis; format: functional, cell-based; outline: as §3
# Medulloblastoma cell [17] = experiment: Downregulation of BRD4 mRMA expression in […] Medulloblastoma cell expressing wildtype SMO at 1 microM by qRT-PCR analysis; format: functional, cell-based; outline: as §3
# Medulloblastoma cell [18] = experiment: Cytotoxicity in Ptch-mutated in […] medulloblastoma cells expressing wildtype SMO by CellTiter-Glo analysis; format: functional, cell-based
# [19] = Cytotoxicity in Ptch-mutated human Med1 cells expressing wildtype SMO by CellTiter-Glo analysis; format: functional, cell-based
# Medulloblastoma cell [20] = experiment: Antiproliferative activity against in […] medulloblastoma cells expressing SmoWT-MB cells from mouse assessed as cell proliferation by EdU analysis; format: functional, cell-based
# Outline: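 SmoWT-MB cells given 0.1uM GDC-0449 or LDE225 (or JQ1 1 uM); 10uM EdU added for final 6-8hrs; EdU+ cells detected by Click-iT flow cytometry or imaging, DAPI counterstain; proliferation index = EdU+/DAPI+ cells; group means ± SD.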
# [21] = Toxicity in NSG mouse xenografted with Med1 cells assessed as survival of mouse at 50 mg/kg/day, ip; format: organism-based; details: in vivo
# Outline: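 Med1-MB cells carrying luciferase, 0.5x10e6, were injected into the cerebellum of NSG mice. After engraftment was confirmed, mice were randomized to JQ1 50 mg/kg IP daily or vehicle until euthanasia was required, and survival was recorded.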
# Med1 [22] = experiment: Antitumor activity in […] Med1 cells xenografted in NSG mouse assessed as reduction in tumor growth at 50 mg/kg/day, ip; format: functional, organism-based
# Outline: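 Med1-MB cells carrying a lentiviral luciferase reporter, 2x10e6 injected into the flank of 4-6 week old NSG mice. After engraftment was confirmed, mice were randomized to JQ1 50 mg/kg IP daily or vehicle. Tumor growth was followed by IVIS imaging as average radiance; tumor size was also recorded at day 21 of treatment.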
# Medulloblastoma cell [23] = experiment: Antitumor activity in […] medulloblastoma cells expressing SmoD477G mutant xenografted in NSG mouse assessed as decrease in tumor growth at 50 mg/kg/day, ip; format: functional, organism-based
# Outline: (§4)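 SmoWT-MB or SmoD477G-MB cells, 2x10e6 per flank, injected into both flanks of 4-6 week old NSG mice. After engraftment mice were randomized to vehicle, JQ1 50 mg/kg IP qd or GDC-0449 100 mg/kg PO qd until euthanasia was required. Tumor growth was measured by caliper; data are group means ± S.E.M.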
# Medulloblastoma cell [24] = experiment: Antitumor activity in […] medulloblastoma expressing wildtype SMO xenografted in NSG mouse assessed as reduction in tumor growth at 50 mg/kg/day, ip; format: functional, organism-based; outline: as §4
# Medulloblastoma cell [25] = experiment: Induction of apoptosis in human wildtype SMO expressing medulloblastoma cells assessed as viable cells by annexin-V/PI staining based flow cytometric analysis (reference value: 74.9%); format: functional
# Medulloblastoma cell [26] = experiment: Induction of apoptosis in human wildtype SMO expressing medulloblastoma cells assessed as early apoptotic cells by annexin-V/PI staining based flow cytometric analysis (reference value: 0.59%); format: functional
# [27] = Induction of apoptosis in human Med1 cells assessed as viable cells by annexin-V/PI staining based flow cytometric analysis (reference value: 96.4%); format: functional, Medulloblastoma cell
# [28] = Induction of apoptosis in human Med1 cells assessed as early apoptotic cells by annexin-V/PI staining based flow cytometric analysis (reference value: 1.09%); format: functional, Medulloblastoma cell
# [29] = Induction of apoptosis in human Med1 cells assessed as late apoptotic cells by annexin-V/PI staining based flow cytometric analysis (reference value: 0.60%); format: functional, Medulloblastoma cell
# [30] = Induction of apoptosis in human Med1 cells assessed as necrotic cells by annexin-V/PI staining based flow cytometric analysis (reference value: 1.87%); format: functional, Medulloblastoma cell
# Med1 [31] = experiment: Induction of cell cycle arrest in […] Med1 cells assessed as increased accumulation of cells in G1 phase by PI staining based FACS analysis; format: functional
# Outline: (§5)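 Med1-MB cells were treated with JQ1, fixed in 70% ethanol for 30 min at 4 °C, and stained with PI plus RNase A at 37 °C for 45 min. Cells were filtered through 70 um mesh, and cell-cycle distribution was read by FACS.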
# Med1 [32] = experiment: Induction of cell cycle arrest in […] Med1 cells assessed as decreased accumulation of cells in S phase by PI staining based FACS analysis; format: functional; outline: as §5
# Medulloblastoma cell [33] = experiment: Antiproliferation of […] Hh driven medulloblastoma cells […] by cell titre glo assay; format: functional, cell-based
# Medulloblastoma cell [34] = experiment: Antiproliferation of human Hh driven medulloblastoma cells by cell titre glo assay; format: functional, cell-based
# Medulloblastoma cell [35] = experiment: Induction of apoptosis in mouse wildtype SMO expressing medulloblastoma cells assessed as necrotic cells by annexin-V/PI staining based flow cytometric analysis (reference value: 22%)
# Medulloblastoma cell [36] = experiment: Induction of apoptosis in mouse wildtype SMO expressing medulloblastoma cells assessed as late apoptotic cells by annexin-V/PI staining based flow cytometric analysis (reference value: 2.5%)
# MEF [37] = experiment: Downregulation of Gli transcription in Sufu-/- MEF cells by immunoblot analysis; format: functional, cell-based; details: Mus musculus
# Outline: (§6)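 Sufu−/− MEFs exposed to DMSO or 1 uM of JQ1, GDC-0449, LDE225 or SANT-1; RIPA lysis 30min on ice, cleared 13000rpm 15min 4°C; SDS-PAGE immunoblot with anti-GLI1, β-tubulin as loading control.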
# MEF [38] = experiment: Downregulation of Gli1 protein expression in Sufu-/- MEF cells by immunoblot analysis; format: functional, cell-based; details: Mus musculus; outline: as §6
# [39] = molecular target: Zinc finger protein GLI2 (Homo sapiens) (UniProt P10070); experiment: Inhibition of human GLI2 expressed in Hh-Light2 cells assessed as reduction in Gli1 mRNA expression level by qRT-PCR analysis; format: cell-based
# Chain of Zinc finger protein GLI2 (Homo sapiens) (P10070 whole entry, the tested form may be a part): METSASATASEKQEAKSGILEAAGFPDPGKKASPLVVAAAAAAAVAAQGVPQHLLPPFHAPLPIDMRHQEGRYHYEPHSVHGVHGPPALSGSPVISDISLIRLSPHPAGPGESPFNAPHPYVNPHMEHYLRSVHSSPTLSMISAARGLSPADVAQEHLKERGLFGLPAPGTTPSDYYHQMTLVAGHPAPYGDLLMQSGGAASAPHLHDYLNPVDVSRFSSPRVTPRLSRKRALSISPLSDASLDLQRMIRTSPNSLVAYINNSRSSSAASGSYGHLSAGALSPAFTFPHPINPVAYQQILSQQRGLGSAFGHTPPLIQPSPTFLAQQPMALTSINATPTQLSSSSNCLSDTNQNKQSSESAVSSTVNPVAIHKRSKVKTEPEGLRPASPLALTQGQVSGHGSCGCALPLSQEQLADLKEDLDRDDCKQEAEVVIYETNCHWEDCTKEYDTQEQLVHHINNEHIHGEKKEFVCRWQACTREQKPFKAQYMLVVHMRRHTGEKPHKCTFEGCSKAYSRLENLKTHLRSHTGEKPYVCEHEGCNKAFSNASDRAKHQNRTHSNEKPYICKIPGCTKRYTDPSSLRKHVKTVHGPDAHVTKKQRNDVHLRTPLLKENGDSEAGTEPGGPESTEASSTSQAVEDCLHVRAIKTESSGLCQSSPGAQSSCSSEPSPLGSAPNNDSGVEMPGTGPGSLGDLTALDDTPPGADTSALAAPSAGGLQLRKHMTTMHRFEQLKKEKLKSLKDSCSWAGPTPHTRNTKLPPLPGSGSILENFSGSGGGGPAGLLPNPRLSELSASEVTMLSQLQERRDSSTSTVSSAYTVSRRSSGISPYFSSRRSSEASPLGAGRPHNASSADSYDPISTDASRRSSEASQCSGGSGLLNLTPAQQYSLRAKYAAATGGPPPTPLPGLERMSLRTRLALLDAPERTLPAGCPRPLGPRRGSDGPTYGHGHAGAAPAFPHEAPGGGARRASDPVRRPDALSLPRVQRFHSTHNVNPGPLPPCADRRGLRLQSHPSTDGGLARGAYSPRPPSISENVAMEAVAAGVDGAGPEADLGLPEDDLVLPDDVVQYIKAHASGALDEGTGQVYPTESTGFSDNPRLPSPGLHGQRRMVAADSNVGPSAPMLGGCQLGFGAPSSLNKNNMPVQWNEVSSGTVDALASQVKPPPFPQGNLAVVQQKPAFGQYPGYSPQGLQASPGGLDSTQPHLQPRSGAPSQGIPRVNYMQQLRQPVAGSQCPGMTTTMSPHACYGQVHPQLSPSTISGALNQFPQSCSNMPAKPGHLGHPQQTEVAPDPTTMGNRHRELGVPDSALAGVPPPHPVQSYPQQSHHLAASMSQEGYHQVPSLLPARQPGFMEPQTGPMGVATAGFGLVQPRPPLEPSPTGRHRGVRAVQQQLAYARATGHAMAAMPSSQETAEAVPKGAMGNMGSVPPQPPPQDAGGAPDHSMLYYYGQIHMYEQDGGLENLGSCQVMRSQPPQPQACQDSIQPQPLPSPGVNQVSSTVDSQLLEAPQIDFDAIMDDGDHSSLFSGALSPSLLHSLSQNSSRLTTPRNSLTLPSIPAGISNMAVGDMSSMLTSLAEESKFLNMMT
# Outline: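 Hh-Light2 cells transiently transfected (Turbofect) with full-length murine HA-Gli2-FL or N-terminally truncated human Myc-GLI2-DN; drugs (1 uM JQ1, GDC-0449, LDE225 or SANT-1) added 24hr post-transfection; Gli1 mRNA by SYBR Green qRT-PCR; mean of triplicates ± SD.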
# [40] = molecular target: Bromodomain-containing protein 4 (Mus musculus) (UniProt Q9ESU6); experiment: Inhibition of BRD4 in mouse Hh-Light2 cells assessed as Gli1 mRNA level by qRT-PCR analysis
# [41] = molecular target: Bromodomain-containing protein 4 (Mus musculus) (UniProt Q9ESU6); experiment: Inhibition of BRD4 in mouse Hh-Light2 cells assessed as inhibition in Gli1 protein level by immunoblot analysis
structure (smiles),measurement,setting,value
Cc1sc2c(c1C)C(c1ccc(Cl)cc1)=N[C@@H](CC(=O)OC(C)(C)C)c1nnc(C)n1-2,Activity,Hh-Light2 [1],Active
same,Activity,Hh-Light2 [2],Active
same,Activity,Hh-Light2 [3],Active
same,Activity,Hh-Light2 [4],Active
same,Activity,Hh-Light2 [5],inactive
same,Activity,Hh-Light2 [6],inactive
same,inhibition,[7],Active
same,Activity,Danio rerio,Active
same,Activity,MEF [8],Active
same,Activity,MEF [9],Active
same,Activity,MEF [10],inactive
same,inhibition,Hh-Light2 [11],Active
same,Activity,Hh-Light2 [12],inactive
same,Activity,Hh-Light2 [13],Active
same,Activity,Med1 [14],Active
same,Activity,Medulloblastoma cell [15],Active
same,Activity,Medulloblastoma cell [16],Active
same,Activity,Medulloblastoma cell [17],Active
same,IC50,Medulloblastoma cell [18],~50 nM
same,IC50,[19],~50 nM
same,Activity,Medulloblastoma cell [20],Active
same,Activity,[21],Non-Toxic
same,Activity,Med1 [22],Active
same,Activity,Medulloblastoma cell [23],Active
same,Activity,Medulloblastoma cell [24],Active
same,Activity,Medulloblastoma cell [25],39.2%
same,Activity,Medulloblastoma cell [26],0.64%
same,Activity,[27],87.9%
same,Activity,[28],0.35%
same,Activity,[29],1.61%
same,Activity,[30],10.1%
same,Activity,Med1 [31],Active
same,Activity,Med1 [32],Active
same,Activity,Medulloblastoma cell [33],Active
same,Activity,Medulloblastoma cell [34],Active
same,Activity,Medulloblastoma cell [35],54.7%
same,Activity,Medulloblastoma cell [36],5.44%
Cc1c(C(=O)Nc2ccc(N3C[C@@H](C)O[C@@H](C)C3)nc2)cccc1-c1ccc(OC(F)(F)F)cc1 [SONIDEGIB],Activity,MEF [37],inactive
same,Activity,MEF [38],inactive
same,inhibition,[39],inactive
same,Activity,Medulloblastoma cell [20],Active
same,Activity,Medulloblastoma cell [25],33%
same,Activity,Medulloblastoma cell [26],1.09%
same,inhibition,[40],Active
same,inhibition,[41],Active
same,Activity,Medulloblastoma cell [35],58.8%
same,Activity,Medulloblastoma cell [36],7.15%
